Hits are enriched below; roughly 0.57% of the tested compounds scored in any of these assays.
VLA-4 inh = inhibition in human VLA-4 binding assay, primary screen, VLA-4 allosteric modulator project, MLPCN library, flow cytometry, VLA-4 expressing cells. Integrin alpha-4 (Homo sapiens), P13612. ligand binding flow cytometry. inhibition, % (about 7 µM as worked out from the volumes in the protocol). 0.2% of 330,000 active. AID 2557, 2010; in the data active = inhibition above about 50%
JMJD2C inh = inhibitors of GASC-1 histone demethylase, primary screen, biochemical, fluorescence, DELFIA europium; Lysine-specific demethylase 4C (Homo sapiens), Q9H3R0; GST-JMJD2C(1-420) H3K9me3 demethylation; inhibition, % at 2.35 µM; 0.069% of 330,000 active;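 active = more than half of a compound's replicate wells show inhibition beyond 50%, single wells judged on their own value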;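 note: signal counts dimethyl H3K9 product captured on neutravidin plate; 0% = median of DMSO wells and 100% = 0.3 times that DMSO median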
Arr AP2 block = inhibitors of beta-arrestin/AP2 binding, primary screen, biochemical, GPCR trafficking, flow cytometry | FITC-arrestin peptide / GST-AP2 beads; AP2 beta2 appendage carries R879A mutation | inhibition, % at 10 µM | 0.31% of 340,000 active;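 active = inhibition above a set limit, near 3 SD of compounds lacking own fluorescence, cut at about 54% in these data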;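 note: plate controls were DMSO wells for no effect and 5 µM unlabelled arrestin peptide for full effect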
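System: GST-AP2 R879A glutathione beads. Medium: PBS with 0.05% Tween 20 and 0.1% BSA. Also added: FITC-arrestin peptide, 50 nM. Incubation: 12 min plus 1 h, RT. Measured by: high-throughput flow cytometry of beads, ex 488, em 535 nm. Evaluation: percent drop in bead-associated FITC signal.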
p-CIP stab down = p/CIP-EGFP fusion destabilizers, primary screen, fluorescence, F442A cells; decrease of EGFP signal, % at 10 µM; 16 h; 0.01% of 290,000 active; AID 1984, 2009; Q05BA5;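 active = EGFP signal decrease of at least 30% at 10 µM or well 3 SD below plate mean, unless failing retest; inactive = the rest, including hits failing retest or dose response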
Arr-AP2 CP1 = inhibitors of arrestin peptide binding to AP2, confirmation, biochemical, cherry pick 1, flow cytometry beads; shares compounds with Arr AP2 block; GST-AP2 beads, FITC arrestin peptide binding; GST-fused beta2-adaptin appendage, R879A mutant; inhibition, % at 10 µM; 2% of 1,300 active; AID 504908, 2011;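 active = inhibition above a set limit, roughly 3 SD of non-fluorescent compound noise, cut at about 38% in these data; inactive = inhibition at or below that limit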;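 note: loss of bead fluorescence from 50 nM FITC arrestin peptide bound to appendage; 0% = negative control wells and 100% = excess unlabelled arrestin peptide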
GST GSH counter = GST-fluorescein capture on glutathione beads, confirmation, artefact control for arrestin-AP2 inhibitor project, biochemical, cherry pick 1, flow cytometry; shares compounds with Arr AP2 block; GST-fluorescein binding to GSH beads, fluorescence, counter-screen; inhibition, % at 10 µM; 2% of 1,300 active; AID 588338, 2011;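 active = inhibition above 50%, about 3 SD of the inhibition seen with non-fluorescent compounds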;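 note: fluorescein maleimide labelled GST captured on 4 micron glutathione beads; higher means more loss of bead fluorescence from quenching or blocked binding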
Numbers without * were called inactive; nt = no result given.

SMILES	VLA-4 inh	JMJD2C inh	Arr AP2 block	p-CIP stab down	Arr-AP2 CP1	GST GSH counter
COc1cc(C(=O)OCCNC(=O)c2cccnc2)cc(OC)c1OC	6	3	58*	nt	-3	-12
Cn1c(=O)c(C(=O)NNC(=O)c2ccccc2Br)c(O)c2ccccc21	-2	-4	56*	-7	-7	4
Cn1nc(C(=O)N2CCN(c3ccc(Cl)cc3)CC2)c2c1-c1ccccc1S(=O)(=O)C2	7	-13	55*	-8	-7	-14
CCCN(CC1CC1)C(=O)COc1ccccc1C(=O)NCc1ccccc1	11	-5	-1	-6	nt	nt
CCCn1c(=O)c(C(=O)NCCc2ccccc2)c(O)c2ccccc21	3	-5	-4	-14	nt	nt
Nc1nn(-c2ccccc2)c(N)c1N=Nc1ccccc1	1	-3	7	4	nt	nt
CC(=O)c1ccc(NC(=O)Nc2ncn(Cc3cccc(C)c3)n2)cc1	7	16	6	-7	nt	nt
CCSc1nnc(-c2ccncc2)o1	7	-1	2	0	nt	nt
O=C(O)c1ccccc1/C=N/Nc1ccc(S(=O)(=O)N2CCCC2)cc1[N+](=O)[O-]	25	2	-10	-7	nt	nt
CN(Cc1nccs1)C(=O)C1CCC(=O)N(CCCc2ccccc2)C1 (stereo not drawn)	nt	-6	57*	8	-3	-2
CCn1ccnc1CNC(=O)C1CCC(=O)N(Cc2ccccc2F)C1 (stereo not drawn)	9	1	54*	14	-9	3
COc1ccc(-n2c(SCC(=O)O)nc3sc4c(c3c2=O)CCCC4)cc1	30	21	59*	-8	-4	0
CCNC(=O)COc1cc(C)c(Cl)c(C)c1	8	0	18	-7	nt	nt
COc1ccc(NC(=O)C2CCCN(S(=O)(=O)c3c(C)[nH]c(=O)[nH]c3=O)C2)cc1OC (stereo not drawn)	-3	-1	60*	-7	-10	-3
CC(=O)Nc1ccc(NC(=O)CSc2ccccn2)cc1	3	6	6	-10	nt	nt
Cc1ccc(S(=O)(=O)N2CCCC(C(=O)NC3CCCC3)C2)cc1Cl (stereo not drawn)	3	nt	57*	-4	-10	0
Cc1ccc(S(=O)(=O)N2CCC(C(=O)N3CCC3)CC2)cc1	-5	-11	54*	-27	5	-3
CCCn1c(=NC(=O)CS(=O)(=O)c2ccccc2)sc2cc(S(C)(=O)=O)ccc21	1	-1	-7	nt	nt	nt
CCN1CCN(C(=O)NC2CCCCC2)CC1	-2	1	26	-4	nt	nt
Cc1cc2nc3ccc(N(C)C)cc3nc2cc1N	-26	-1	64*	nt	44*	21
CCC(C)(C)NC(=O)C(c1cccnc1)N(C(=O)c1csnn1)c1ccccc1 (stereo not drawn)	13	30	54*	-7	0	-8
CO/N=C/C(c1ncc(C(F)(F)F)cc1Cl)S(=O)(=O)c1ccccc1 (stereo not drawn)	6	12	10	-2	nt	nt
O=S(Cc1ccc(Cl)cc1)CC(O)COc1ccc(Cl)cc1 (stereo not drawn)	-4	2	-6	2	nt	nt
COC(=O)c1ccccc1S(=O)(=O)N1CCC(C(=O)NCCC2=CCCCC2)CC1	10	5	63*	nt	-5	-1
Cc1ccc(N2C(=O)NC(NC(=O)C(C)(C)C)(C(F)(F)F)C2=O)cc1C (stereo not drawn)	26	-10	56*	-1	-2	2
CCNC(=S)Nc1cccc(S(=O)(=O)Nc2ccccc2OC)c1	7	6	6	-15	nt	nt
Cc1nn(C(=O)c2ccco2)c(C)c1Sc1ccc(Br)cc1	28	0	4	-5	nt	nt
COc1cccc(CN2CC(C(=O)NCCCc3ccc(C)cc3)CCC2=O)c1 (stereo not drawn)	-3	8	2	-4	-9	1
